Published values of several laboratories.
Compare with care: the assays were run in different laboratories.

| Compound | target or system | test | test system | setting | endpoint | result |
| --- | --- | --- | --- | --- | --- | --- |
| O=C(N/N=C1\C(=O)N(Cc2ccccc2)c2ccc(Cl)cc21)c1cc2ccccc2[nH]1 | A549 | cell growth or viability |  |  | IC50 | 760 nM |
| CCOC(=O)c1c([C@@H]2C[C@H]2c2ccccc2)n(C)c2ccc(O)cc12 (relative stereo) | Punta Toro virus | cytopathic effect |  |  | MIC50 | > 100 µg/mL |
| COc1ccc(O)c(C(C)(C)C)c1 |  | ABTS scavenging |  |  | IC50 | 5.07 µg/mL |
| Cc1nc2c(N)nc(N)nc2n1C(Cc1ccc(O)cc1)C(=O)O (stereo not shown) | unidentified influenza virus | viral replication | A549, H1N1 PR8 | 24 h | IC50 | 24 nM |
| CC(C)(C)OC(=O)N1CCN(c2ccc(-c3cnc4[nH]cc(C(=O)c5cccc(F)c5)c4c3)cn2)CC1 | A549 | cell growth or viability, MTT |  | 10 µM, 48 h | viability | 93.7% |
| CCC1(c2ccc(N)cc2)CCC(=O)NC1=O (stereo not shown) | PC-3 | cell growth or viability, CCK-8 |  | 48 h | IC50 | > 50000 nM |
| Cc1ccc(CN2C(=O)/C(=N\NC(=O)c3cc4ccccc4[nH]3)c3ccccc32)cc1 | A549 | cell growth or viability |  | 30 µM | inhibition | 91.9% |
| Cc1nc2c(N)nc(N)nc2n1C(Cc1ccccc1)C(=O)O (stereo not shown) | unidentified influenza virus | viral replication | A549, H1N1 PR8 | 24 h | IC50 | 210 nM |
| Nc1ncnc2c([C@@H]3N[C@H](CO)[C@@H](O)[C@H]3O)c[nH]c12 | unidentified influenza virus | viral replication, inhibitor | MDCK | 0.1 µM | inhibition | 0% |
| Oc1c(Cl)cc(Cl)c(Cl)c1Cc1c(O)c(Cl)cc(Cl)c1Cl | Betapolyomavirus hominis | viral replication, inhibitor, qPCR | Vero | 30 µM, 5 days | inhibition | ~70% |
| COc1cc(Nc2nc(C#N)cc3c(-c4ccccc4)n[nH]c23)cc(OC)c1OC | PC-3 | cell growth or viability, MTS |  | 48 h | IC50 | 4300 nM |
| COC(=O)C(Cc1ccccc1)n1c(C)nc2c(N)nc(=O)[nH]c21 (stereo not shown) | unidentified influenza virus | viral replication | A549, H1N1 PR8 | 24 h | IC50 | 340 nM |
| C[C@@H]1[C@H](O)[C@@H](C)/C=C/C=C/C=C/C=C/C=C/C=C/C=C/[C@H](O[C@@H]2O[C@H](C)[C@@H](O)[C@H](N)[C@@H]2O)C[C@@H]2O[C@](O)(C[C@@H](O)C[C@@H](O)[C@H](O)CC[C@@H](O)C[C@@H](O)CC(=O)O[C@H]1C)C[C@H](O)[C@H]2C(=O)O | Leishmania donovani | parasite growth |  | amastigote | IC50 | 0.21 µg/mL |
| Cc1cc(C(C)(C)C)c(O)c(C(C)(C)C)c1 |  | ABTS scavenging, absorbance |  | 5 min | IC50 | 80 nM |
| N=C(N)c1ccc(OCCCCCOc2ccc(C(=N)N)cc2)cc1 | Leishmania donovani | parasite growth, resazurin |  | 72 h, promastigote | IC50 | 1 µg/mL |
| CC(C)(C)OC(=O)N1CCN(c2cc(-c3cnc4[nH]cc(C(=O)c5ccc(F)cc5)c4c3)ccn2)CC1 | A549 | cell growth or viability, MTT |  | 10 µM, 48 h | viability | 84.2% |
| O=C(NCCCCCCCCNc1c2c(nc3ccccc13)CCCC2)c1ccccc1O |  | ABTS scavenging |  | 1 h | IC50 | 25900 nM |
| COc1ccc(C(=O)c2c[nH]c3ncc(-c4ccc(N5CCNCC5)nc4)cc23)cc1 | A549 | cell growth or viability, MTT |  | 10 µM, 48 h | viability | 110% |
| Cc1c(C)c2c(c(C)c1O)CCC(C)(C(=O)O)O2 (stereo not shown) |  | ABTS scavenging |  | 1 h | IC50 | 20100 nM |
